Legend:
Assay type in all cases: functional
[1] = test system: Abutilon theophrasti; assay: Post-emergence herbicidal activity against Abutilon theophrasti (velvetleaf) assessed as growth inhibition at 75 g.a.i./ha applied at two-leaf stage measured after 15 days; details: 360 h, read-out: GI
Procedure, shortened: (§1)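 Pot-grown weeds sown 5 mm deep in greenhouse clay soil (pH 6.5, 1.7% organic matter, CEC 12.9 cmol/kg) at 22-25 °C. Stock diluted with water and sprayed post-emergence: dicots at 2-leaf stage, monocots at 1-leaf stage. Untreated and DMF solvent controls were included. % growth inhibition was scored visually versus untreated controls after 15 days. Triplicates averaged.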

[2] = test system: Setaria viridis; assay: Pre-emergence herbicidal activity against Setaria viridis (green foxtail) assessed as growth inhibition at 75 g.a.i./ha applied 24 hr after seeds were sown measured after 15 days; details: read-out: GI
Procedure, shortened: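 Preliminary pre-emergence screen at a single rate of 75 g a.i./ha. Stock diluted with water and sprayed on greenhouse pots 24 h after seeds were sown 5 mm deep in clay soil (pH 6.5, 1.7% organic matter); grown at 22-25 °C. Untreated and DMF solvent controls included; triplicate. Visual % growth inhibition vs untreated after 15 days, averaged and banded (>80% top band).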

[3] = test system: Echinochloa crus-galli; assay: Pre-emergence herbicidal activity against Echinochloa crus-galli (barnyard grass) assessed as growth inhibition at 75 g.a.i./ha applied 24 hr after seeds were sown measured after 15 days; details: read-out: GI
Procedure, shortened: (§2)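 Weeds sown 5 mm deep in pots of greenhouse clay soil (pH 6.5, 37.5% clay, CEC 12.9 cmol/kg) and grown at 22-25 °C. Water-diluted formulation was applied pre-emergence 24 h after sowing. Untreated and DMF solvent controls were included. Growth inhibition was visually rated in % against untreated controls after 15 days, as the mean of triplicates.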

[4] = test system: Digitaria sanguinalis; assay: Pre-emergence herbicidal activity against Digitaria sanguinalis (hairy crabgrass) assessed as growth inhibition at 75 g.a.i./ha applied 24 hr after seeds were sown measured after 15 days; details: read-out: GI; procedure, shortened: as §2
[5] = test system: Amaranthus; assay: Pre-emergence herbicidal activity against Amaranthus ascendens assessed as growth inhibition at 75 g.a.i./ha applied 24 hr after seeds were sown measured after 15 days; details: read-out: GI; procedure, shortened: as §2
[6] = test system: Chenopodium album; assay: Pre-emergence herbicidal activity against Chenopodium album assessed as growth inhibition at 75 g.a.i./ha applied 24 hr after seeds were sown measured after 15 days; details: read-out: GI; procedure, shortened: as §2
[7] = test system: Abutilon theophrasti; assay: Pre-emergence herbicidal activity against Abutilon theophrasti (velvetleaf) assessed as growth inhibition at 75 g.a.i./ha applied 24 hr after seeds were sown measured after 15 days; details: read-out: GI; procedure, shortened: as §2
[8] = test system: Setaria viridis; assay: Post-emergence herbicidal activity against Setaria viridis (green foxtail) assessed as growth inhibition at 75 g.a.i./ha applied at one-leaf stage measured after 15 days; details: 360 h, read-out: GI; procedure, shortened: as §1
[9] = test system: Echinochloa crus-galli; assay: Post-emergence herbicidal activity against Echinochloa crus-galli (barnyard grass) assessed as growth inhibition at 75 g.a.i./ha applied at one-leaf stage measured after 15 days; details: 360 h, read-out: GI; procedure, shortened: as §1
[10] = test system: Amaranthus; assay: Post-emergence herbicidal activity against Amaranthus ascendens assessed as growth inhibition at 75 g.a.i./ha applied at two-leaf stage measured after 15 days; details: 360 h, read-out: GI; procedure, shortened: as §1
[11] = test system: Digitaria sanguinalis; assay: Post-emergence herbicidal activity against Digitaria sanguinalis (hairy crabgrass) assessed as growth inhibition at 75 g.a.i./ha applied at one-leaf stage measured after 15 days; details: 360 h, read-out: GI; procedure, shortened: as §1
[12] = test system: Chenopodium album; assay: Post-emergence herbicidal activity against Chenopodium album assessed as growth inhibition at 75 g.a.i./ha applied at two-leaf stage measured after 15 days; details: 360 h, read-out: GI; procedure, shortened: as §1

| Structure (SMILES) | inhibition of growth at 75 g/ha [1] [%] | inhibition of growth at 75 g/ha [2] [%] | inhibition of growth at 75 g/ha [3] [%] | inhibition of growth at 75 g/ha [4] [%] | inhibition of growth at 75 g/ha [5] [%] | inhibition of growth at 75 g/ha [6] [%] | inhibition of growth at 75 g/ha [7] [%] | inhibition of growth at 75 g/ha [8] [%] | inhibition of growth at 75 g/ha [9] [%] | inhibition of growth at 75 g/ha [10] [%] | inhibition of growth at 75 g/ha [11] [%] | inhibition of growth at 75 g/ha [12] [%] |
| --- | --- | --- | --- | --- | --- | --- | --- | --- | --- | --- | --- | --- |
| CCOC(=O)CN1C(=O)C(C)Oc2cc(F)c(N3C(=O)C4=C(CCCC4)C3=O)cc21 (stereo not given) | > 80 | < 50 | < 50 | < 50 | > 80 | > 80 | > 80 | < 50 | < 50 | > 80 | < 50 | > 80 |
| CCOC(=O)C(C)N1C(=O)COc2cc(F)c(N3C(=O)C4=C(CCCC4)C3=O)cc21 (stereo not given) | > 80 | 50 | < 50 | 50 | > 80 | > 80 | > 80 | > 80 | > 80 | > 80 | > 80 | > 80 |
| CCC(C(=O)OC)N1C(=O)COc2cc(F)c(N3C(=O)C4=C(CCCC4)C3=O)cc21 (stereo not given) | > 80 | < 50 | < 50 | < 50 | < 50 | < 50 | < 50 | 50 | < 50 | > 80 | 50 | > 80 |
| CCOC(=O)CN1C(=O)COc2cc(F)c(N3C(=O)c4ccc([N+](=O)[O-])cc4C3=O)cc21 | 50 | < 50 | < 50 | < 50 | < 50 | < 50 | < 50 | < 50 | < 50 | 50 | < 50 | 50 |
| COC(=O)CN1C(=O)COc2cc(F)c(N3C(=O)c4ccccc4C3=O)cc21 | > 80 | < 50 | < 50 | < 50 | 50 | 50 | 50 | < 50 | < 50 | > 80 | < 50 | > 80 |
| CCOC(=O)CN1C(=O)COc2cc(N3C(=O)c4ccc(C)cc4C3=O)c(F)cc21 | < 50 | < 50 | < 50 | < 50 | < 50 | < 50 | < 50 | < 50 | < 50 | < 50 | < 50 | < 50 |
| COC(=O)C(C)N1C(=O)COc2cc(F)c(N3C(=O)C4=C(CCCC4)C3=O)cc21 (stereo not given) | > 80 | < 50 | < 50 | < 50 | 50 | 50 | > 80 | > 80 | > 80 | > 80 | > 80 | > 80 |
| CCOC(=O)CN1C(=O)COc2cc(F)c(N3C(=O)c4ccc(C)cc4C3=O)cc21 | 50 | < 50 | < 50 | < 50 | < 50 | < 50 | < 50 | < 50 | < 50 | 50 | < 50 | 50 |
| COC(=O)CN1C(=O)C(C)Oc2cc(F)c(N3C(=O)C4=C(CCCC4)C3=O)cc21 (stereo not given) | > 80 | < 50 | < 50 | < 50 | > 80 | > 80 | > 80 | 50 | < 50 | > 80 | 50 | > 80 |
| CCOC(=O)CN1C(=O)COc2cc(F)c(N3C(=O)c4ccccc4C3=O)cc21 | > 80 | < 50 | < 50 | < 50 | 50 | 50 | 50 | < 50 | < 50 | > 80 | < 50 | > 80 |

— ChEMBL document CHEMBL3045743, “Synthesis and herbicidal activity of isoindoline-1,3-dione substituted benzoxazinone derivatives containing a carboxylic ester group” (J Agric Food Chem, 2009)
